Values after ≈ are worked out from the molar mass of the structure shown. Like-named read-outs stand apart in the source and are kept apart here.
Experiments:
[1] = system: S. aureus ATCC 33592 (Sa92); assay: MIC, microdilution with resazurin; type: cell-based; details: Staphylococcus aureus, ATCC33592, read-out: MIC Sa92
Method in brief: (§1)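 Compounds dissolved in DMSO at 2 mg/mL. Overnight blood-agar colonies were suspended in PBS to 0.5 McFarland, then diluted in Mueller Hinton broth to about 1x10^6 cfu/mL with resazurin (1:1000 of 0.1% w/v stock). Twofold DMSO dilutions were added 1:40, giving 50 to 0.4 μg/mL at 2.5% DMSO. Incubation was 35 °C for 16-20 h. Blue/non-turbid wells counted as inhibited, pink/turbid as grown.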

[2] = system: S. aureus ATCC 33591 (Sa91); assay: MIC, microdilution with resazurin; type: cell-based; details: Staphylococcus aureus, ATCC33591, read-out: MIC Sa91
Method in brief: as §1

[3] = system: B. subtilis ATCC 6623 (Bs); assay: MIC, microdilution with resazurin; type: cell-based, Bacillus subtilis; details: for MIC: Bacillus subtilis, ATCC6623, read-out: MIC Bs
[4] = system: tested Gram-positive bacterial strains; assay: MIC, text summary over tested Gram-positive strains; type: cell-based; details: for MIC: read-out: MIC value as low as
[5] = system: S. aureus ATCC 700699 (Sa99); assay: MIC, microdilution with resazurin; type: cell-based; details: Staphylococcus aureus, ATCC700699, read-out: MIC Sa99
Method in brief: as §1

[6] = system: A. baumannii ATCC 747 (Ab47); assay: MIC, microdilution with resazurin; type: cell-based, Acinetobacter baumannii; details: Acinetobacter baumannii, ATCC747, read-out: MIC Ab47
Method in brief: as §1

[7] = system: S. aureus ATCC 25923 (Sa23); assay: MIC, microdilution with resazurin; type: cell-based; details: Staphylococcus aureus, ATCC25923, read-out: MIC Sa23
Method in brief: as §1

[8] = system: A. baumannii ATCC 19606 (type strain, Ab06); assay: MIC and MBC; type: cell-based, Acinetobacter baumannii; details: Acinetobacter baumannii
Method in brief: as §1

[9] = system: S. aureus BAA-2312 (Sa12); assay: MIC, microdilution with resazurin; type: cell-based; details: Staphylococcus aureus, BAA2312, read-out: MIC Sa12
Method in brief: as §1

[10] = system: human embryonic kidney cell line (HEK293); assay: Toxicity against HEK293 cell line; type: cell-based
[11] = system: S. aureus ATCC 33599 (MRSA); assay: MIC and MBC; type: cell-based, Staphylococcus aureus; design: MBC as multiple of the MIC: unit not given beside the values; details: for MBC / MIC: Staphylococcus aureus, ATCC33599|MRSA
Method in brief: as §1

[12] = system: S. epidermidis 700296 (Se); assay: MIC, microdilution with resazurin; type: cell-based; details: Staphylococcus epidermidis, read-out: MIC Se
Method in brief: as §1

[13] = system: tested A. baumannii strains; assay: MIC, text summary over A. baumannii strains; type: cell-based, Acinetobacter baumannii; details: Acinetobacter baumannii, read-out: MIC value as low as
Method in brief: as §1

[14] = system: S. aureus ATCC 25923 biofilm formation; assay: Biofilm inhibition assay; type: cell-based, Staphylococcus aureus; details: 2xMIC
Method in brief: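 Blood-agar culture was suspended in PBS (0.5 McFarland), then diluted 1:100 in yeast extract casamino acid broth (about 1x10^6 cfu/mL). Compound at 2xMIC, MIC and 0.5xMIC was added before biofilm formation, in triplicate, with broth-only and bacteria+DMSO controls. Incubation was 35 °C for 24 h. Wells were PBS-washed, dried, stained with 0.1% crystal violet, solubilised in 33% acetic acid and read at 620 nm. % inhibition = [1−(ODcompound−ODbroth)/(ODdmso−ODbroth)]×100, from mean and SD.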

[15] = system: S. aureus ATCC 25923 preformed biofilm; assay: Biofilm destruction assay; type: cell-based, Staphylococcus aureus; details: 2xMIC, MIC and 0.5xMIC tested, 24 hours
Method in brief: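 Biofilm was first grown in 96-well plates for 24 h at 35 °C and washed with PBS to remove unadhered cells. Fresh yeast extract casamino acid broth was added with compound at 2xMIC, MIC or 0.5xMIC, or DMSO, in triplicate, plus broth-only wells. Incubation was 35 °C for 24 h. Crystal violet was stained, solubilised and read at 620 nm. % destruction = [1−(ODcompound−ODbroth)/(ODdmso−ODbroth)]×100, from triplicate means.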

[16] = system: S. aureus ATCC 33599 (MRSA); assay: Time kill assay; type: cell-based, Staphylococcus aureus
Method in brief: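 Growth curves by optical density set the log phase. Log-phase bacteria (about 2 h shaking in Mueller Hinton broth II) were diluted in warm broth to about 3x10^6 cfu/mL. They were exposed to compound at 4xMIC (other multiples where indicated), in triplicate, at 35 °C. Colistin (A. baumannii) or vancomycin (S. aureus) and DMSO were included. Samples at 0, 2, 4, 6, 8, 10, 12 and 24 h were counted by drop plate on blood agar (18-24 h, 35 °C). Log cfu/mL was plotted against time.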

[17] = system: S. aureus ATCC 33599 (MRSA); assay: BacLight membrane permeability assay; type: cell-based, Staphylococcus aureus; details: versus positive control vancomycin

Compound | MIC [1] | MIC [2] | MIC [3] | MIC [4] | MIC [5] | MIC [6] | MIC [7] | MIC ([8]; ATCC19606, read-out: MIC Ab06) | MIC [9] | toxicity for HEK293 [10] | MBC [11] | MIC [11] | MIC [12] | destruction of preformed biofilm [15] | other results
O=C(O)c1ccc(-n2cc(/C=N/Nc3c(F)c(F)cc(F)c3F)c(-c3ccc4ccccc4c3)n2)cc1 [Compound 23] | 1.56 µg/mL (≈ 3.09 µM) | > 50 µg/mL | 3.12 µg/mL (≈ 6.19 µM) | ≥ 0.78 µg/mL | 1.56 µg/mL (≈ 3.09 µM) | > 50 µg/mL | 3.12 µg/mL (≈ 6.19 µM) | > 50 µg/mL | > 50 µg/mL | selective toxicity for bacterial cells | 12.5 µg/mL (≈ 24.8 µM) | 1.56 µg/mL (≈ 3.09 µM) | > 50 µg/mL | – | –
O=C(O)c1ccc(-n2cc(/C=N/Nc3cccc(F)c3)c(-c3ccc4ccccc4c3)n2)cc1 [Compound 15] | 3.12 µg/mL (≈ 6.94 µM) | 12.5 µg/mL (≈ 27.7 µM) | 12.5 µg/mL (≈ 27.7 µM) | ≥ 1.56 µg/mL | 1.56 µg/mL (≈ 3.46 µM) | 12.5 µg/mL (≈ 27.7 µM) | 6.25 µg/mL (≈ 13.9 µM) | 6.25 µg/mL (≈ 13.9 µM) | 12.5 µg/mL (≈ 27.7 µM) | – | – | – | 6.25 µg/mL (≈ 13.9 µM) | – | MBC ([8]; ATCC19606): 12.5 µg/mL (≈ 27.7 µM); MIC ([8]; ATCC19606): 6.25 µg/mL (≈ 13.9 µM); MIC [13]: ≥ 6.25 µg/mL
O=C(O)c1ccc(-n2cc(/C=N/Nc3ccc(C(F)(F)F)cc3)c(-c3ccc4ccccc4c3)n2)cc1 [Compound 25] | 0.78 µg/mL (≈ 1.56 µM) | 25 µg/mL (≈ 50 µM) | 1.56 µg/mL (≈ 3.12 µM) | ≥ 0.78 µg/mL | 0.78 µg/mL (≈ 1.56 µM) | > 50 µg/mL | 0.78 µg/mL (≈ 1.56 µM) | > 50 µg/mL | 12.5 µg/mL (≈ 25 µM) | – | 25 µg/mL (≈ 50 µM) | 0.78 µg/mL (≈ 1.56 µM) | 25 µg/mL (≈ 50 µM) | excellent ability to eliminate the preformed biofilms | inhibition of biofilm formation [14]: potent biofilm inhibition activity
O=C(O)c1ccc(-n2cc(/C=N/Nc3ccc(Cl)cc3Cl)c(-c3ccc4ccccc4c3)n2)cc1 [Compound 20] | 0.78 µg/mL (≈ 1.56 µM) | 6.25 µg/mL (≈ 12.5 µM) | 3.12 µg/mL (≈ 6.23 µM) | – | 0.78 µg/mL (≈ 1.56 µM) | > 50 µg/mL | 3.12 µg/mL (≈ 6.23 µM) | > 50 µg/mL | 3.12 µg/mL (≈ 6.23 µM) | – | 6.25 µg/mL (≈ 12.5 µM) | 0.78 µg/mL (≈ 1.56 µM) | 3.12 µg/mL (≈ 6.23 µM) | – | time kill effect ([16]; 4xMIC, 24 hours at 35 °C): mild bactericidal effect; time kill effect ([16]; 8xMIC): strongly bactericidal; time to kill all bacteria ([16]; 8xMIC): ≤ 4 h; antimicrobial activity against the tested strains [4]: enhanced activity against all the tested strains; membrane disruption activity, PI/SYTO-9 ratio [17]: more potent membrane disruption activity than vancomycin; selectivity factor (IC50/MIC) ([10]; HEK293 IC50 over MIC, as high as): ≤ 48.7; MBC as multiple of the MIC ([11]; S. aureus ATCC 33599 (MRSA)): 8
O=C(O)c1ccc(-n2cc(/C=N/N(Cc3ccccc3)Cc3ccccc3)c(-c3ccc4ccccc4c3)n2)cc1 [Compound 10] | 1.56 µg/mL (≈ 2.91 µM) | 1.56 µg/mL (≈ 2.91 µM) | > 50 µg/mL | ≥ 1.56 µg/mL | 1.56 µg/mL (≈ 2.91 µM) | > 50 µg/mL | 3.12 µg/mL (≈ 5.82 µM) | > 50 µg/mL | 3.12 µg/mL (≈ 5.82 µM) | did not show any significant toxicity | – | – | 3.12 µg/mL (≈ 5.82 µM) | excellent ability to eliminate the preformed biofilms | inhibition of biofilm formation ([14]; MIC and 0.5xMIC concentrations, 24 hours): very effective; MIC Bs ([3]; B. subtilis ATCC 6623): no activity; IC50 ([10]; Homo sapiens, HEK293, read-out: IC50 for HEK293 cell line): ~50 µg/mL (≈ 93.2 µM)

Source: article PMC7655718 (The Journal of antibiotics, 2020)
